Legend:
[1] = target: L. donovani DNA topoisomerase I; settings: L. donovani DNA topoisomerase I poison; cited from earlier work
[2] = Cytotoxicity on PMA-differentiated THP-1 cells; format: cell-based; settings: human, PMA-differentiated macrophage-like THP-1 cells
Method in brief: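 Human THP-1 cells grown in RPMI-1640 with 10% heat-inactivated FBS, 2 mM L-glutamine, penicillin and streptomycin at 37 °C, 5% CO2. Seeded at 5 × 10^6 cells per mL and differentiated 48 h with 20 ng mL−1 PMA. After adhesion, exposed to 1:2 dilutions (100 to 3.12 μM), in duplicate, with untreated and miltefosine controls. CellTiter 96 aqueous read-out; CC50 by nonlinear regression, mean and 95% CI.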

[3] = system: L. infantum MHOM/TN/80/IPT1 promastigotes; experiment: L. infantum viability assay; format: cell-based, Leishmania infantum
Method in brief: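 Late log/stationary promastigotes, kept in EMTM at 26–28 °C, then RPMI-PY. Plated at 2.5 × 10^6 parasites per mL with 20 μM test compound, 72 h, 26 °C, in duplicate, miltefosine as positive control. Viability by CellTiter 96 aqueous assay gives % inhibition. SI is THP-1 CC50 divided by promastigote IC50. IC50 comes from 20–0.31 μM dilutions, fitted by nonlinear regression with unconstrained Hill slope.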

## c1ccc2c(Cc3c[nH]c4ccccc34)c[nH]c2c1 [DIM, 3,3′-Diindolylmethane]
[1]
  IC50: 1200 nM

## CCCCCCCCCCCCCCCCOP(=O)([O-])OCC[N+](C)(C)C [MILT, Miltefosine]
[2]
  CC50: 36.6 µM
[3]; CC50 THP-1 / IC50 L. infantum promastigotes
  SI (selectivity index = CC50/IC50): 9.9
[3]; Leishmania infantum, 72 h, read-out: L. infantum IC50 (μM) (95% CI), L. infantum MHOM/TN/80/IPT1 promastigotes, 72 h, mean and 95% CI, duplicate experiments
  IC50: 3.7 µM
